Experimental data published in ChEMBL document CHEMBL4619800, “β-Hydroxy- and β-Aminophosphonate Acyclonucleosides as Potent Inhibitors of Plasmodium falciparum Growth” (J Med Chem, 2020).
Active and inactive are the calls of the source. No cut-off for these calls is given here.

What was measured:
[1] = test system: Plasmodium falciparum; experiment: Antiplasmodial activity against chloroquine-resistant Plasmodium falciparum W2 infected in erythrocytes assessed as reduction in [3H]hypoxanthine incorporation preincubated for 48 hrs followed by [3H]hypoxanthine addition and measured after 18 hrs by topcount scintillation counting analysis; assay type: functional, organism-based
How it was run: (§1)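 Modified Desjardins test. Infected erythrocytes at 1.5% final hematocrit and 0.6% parasitemia, in HEPES-buffered RPMI 1640 with 10% AB human serum and a range of compound concentrations, for 48 h. Then [³H]hypoxanthine (0.5 μCi/well) added for 18 h. Freeze-thaw lysis, filter harvest, scintillation counting, uninfected-erythrocyte background subtracted. IC50 from sigmoidal variable-slope regression. Mean of ≥3 independent experiments in duplicate.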

[2] = Toxicity in human K562 cells assessed as effect on cell growth measured after 24 hrs by [3H]thymidine incorporation based assay
How it was run: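 K562 cells seeded at 8000 per well in RPMI 1640 with 10% FCS. Incubated 24 h at 37 °C, 5% CO₂ with a range of compound concentrations. Then 0.5 μCi [³H]thymidine added for 6 h. Freeze-thaw, harvest of macromolecules and scintillation counting, with medium-only background subtracted.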

[3] = Selectivity index, ratio of IC50 for human K562 cells to IC50 for antiplasmodial activity against Plasmodium falciparum 3D7 infected in erythrocytes; assay type: toxicity, cell-based; details: K562 cells versus Plasmodium falciparum 3D7 in erythrocytes, read-out: Ratio IC50
[4] = test system: Plasmodium falciparum; experiment: Antiplasmodial activity against chloroquine-resistant Plasmodium falciparum FcM29 infected in erythrocytes assessed as reduction in [3H]hypoxanthine incorporation preincubated for 48 hrs followed by [3H]hypoxanthine addition and measured after 18 hrs by topcount scintillation counting analysis; assay type: functional, organism-based; how it was run: as §1
[5] = test system: Plasmodium falciparum; experiment: Antiplasmodial activity against Plasmodium falciparum 3D7 infected in erythrocytes assessed as reduction in [3H]hypoxanthine incorporation preincubated for 48 hrs followed by [3H]hypoxanthine addition and measured after 18 hrs by topcount scintillation counting analysis; assay type: functional, organism-based; how it was run: as §1
[6] = test system: Plasmodium berghei; experiment: Antiplasmodial activity against Plasmodium berghei ANKA infected in ip dosed Swiss NMRI mouse assessed as reduction in parasitemia administered once daily for 4 days measured 24 hrs post-last dose by Giemsa-staining based assay; assay type: functional
How it was run: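 Female Swiss NMRI mice infected on day 0 by IV injection of 10⁷ P. berghei ANKA-infected erythrocytes. Dosed ip once daily for 4 days from day 1, 3 mice per group. Test doses 0–30 mg/kg in 0.9% NaCl; artesunate 0–27 mg/kg in DMSO. Controls received vehicle. Parasitemia counted on day 5 from Giemsa-stained smears, and ED50 taken as the dose giving 50% parasitemia reduction.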

[7] = test system: Plasmodium falciparum; experiment: (§2) Antiplasmodial activity against synchronized ring stage Plasmodium falciparum 3D7 infected in erythrocytes assessed as effect on parasite development by measuring ring stage parasitemia at 2 uM measured after 24 hrs by Giemsa/Diff-quick staining based fluorescence microscopic analysis (reference value: 2.1%); assay type: functional
How it was run: (§3)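 Tightly synchronized ring-stage culture at 2.5% hematocrit and 1–2% parasitemia, treated or not with 2 μM for 69 h, with drug-containing medium renewed every 24 h. Thin smears taken every 6 h, methanol-fixed and stained with Diff-Quick (pH 7.2). Parasitemia scored by parasite stage, and morphology examined.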

[8] = test system: Plasmodium berghei; experiment: Antiplasmodial activity against Plasmodium berghei ANKA infected in Swiss NMRI mouse assessed as parasitemia at 30 mg/kg, ip administered once daily for 4 days measured on day 11 by Giemsa-staining based assay relative to control; assay type: functional
How it was run: (§4)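 Female Swiss NMRI mice infected on day 0 by IV caudal-vein injection of 10⁷ P. berghei ANKA-infected erythrocytes (clone 2.34). Compound given ip in 0.9% NaCl, 100 μL per mouse, 3 mice per group. Either one daily dose for 4 consecutive days from day 1, or a single dose on day 1. Parasitemia counted on Giemsa-stained thin smears and followed for 30 days. Controls received vehicle only.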

[9] = test system: Plasmodium berghei; experiment: Antiplasmodial activity against Plasmodium berghei ANKA infected in Swiss NMRI mouse assessed as parasitemia at 30 mg/kg, ip administered once daily for 4 days measured on day 14 by Giemsa-staining based assay relative to control; assay type: functional; how it was run: as §4
[10] = test system: Plasmodium falciparum; experiment: as §2, with “measuring early schizont” for “measuring ring”, “uM supplemented with fresh medium containing compound every 24 hrs” for “uM”, “measured at 39” for “measured after 24”; assay type: functional; how it was run: as §3
[11] = test system: Plasmodium falciparum; experiment: (§5) Antiplasmodial activity against segmented schizont stage Plasmodium falciparum 3D7 infected in erythrocytes assessed as effect on merozoite development at 2 uM supplemented with fresh medium containing compound every 24 hrs measured at 45 hrs by Hoechst staining based immunofluorescence microscopic analysis; assay type: functional, organism-based
How it was run: (§6)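 Tightly synchronized ring-stage culture at 2.5% hematocrit and 1–2% parasitemia, treated or not with 2 μM; drug-containing medium changed every 24 h. At 45 h (segmented schizonts), smears fixed in 4% formaldehyde/PBS, glycine-quenched, Triton X-100-permeabilized and BSA-blocked. Stained with α-mTIP and α-MSP1 antibodies, then secondaries, with Hoechst labelling nuclei.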

[12] = test system: Plasmodium falciparum; experiment: as §2, with “measuring late schizont” for “measuring ring”, “uM supplemented with fresh medium containing compound every 24 hrs” for “uM”, “measured at 42” for “measured after 24”, “value: 1.9%)” for “value: 2.1%)”; assay type: functional; how it was run: as §3
[13] = test system: Plasmodium falciparum; experiment: as §5, with “DNA content” for “development”; assay type: functional, organism-based; how it was run: as §6
[14] = test system: Plasmodium falciparum; experiment: as §2, with “immediately” for “after 24 hrs”; assay type: functional; how it was run: as §3
[15] = test system: Plasmodium falciparum; experiment: as §2, with “uM supplemented with fresh medium containing compound every 24 hrs” for “uM”, “at 48” for “after 24”, “9.9%)” for “2.1%)”; assay type: functional; how it was run: as §3
[16] = test system: Plasmodium falciparum; experiment: as §2, with “measuring late schizont” for “measuring ring”, “uM supplemented with fresh medium containing compound every 24 hrs” for “uM”, “measured at 48” for “measured after 24”, “value: 0.4%)” for “value: 2.1%)”; assay type: functional; how it was run: as §3
[17] = test system: Plasmodium falciparum; experiment: as §2, with “uM supplemented with fresh medium containing compound every 24 hrs” for “uM”, “at 69” for “after 24”, “11.1%)” for “2.1%)”; assay type: functional; how it was run: as §3
[18] = test system: Plasmodium berghei; experiment: Antiplasmodial activity against Plasmodium berghei ANKA infected in po dosed Swiss NMRI mouse assessed as reduction in parasitemia administered once daily for 4 days measured 24 hrs post-last dose by Giemsa-staining based assay; assay type: functional
How it was run: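 Female Swiss NMRI mice infected on day 0 by IV injection of 10⁷ P. berghei ANKA-infected erythrocytes. Oral dosing in water (100 μL, 3 mice per group) at 0, 1, 3, 10 and 30 mg/kg, once daily for 4 days from day 1. Water-only controls. Day-5 parasitemia counted on Giemsa-stained thin smears, and ED50 derived as the dose reducing parasitemia by 50%.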

[19] = test system: Plasmodium berghei; experiment: Antiplasmodial activity against Plasmodium berghei ANKA infected in Swiss NMRI mouse assessed as reduction in parasitemia at 30 mg/kg, ip administered as single dose by Giemsa-staining based assay relative to control; assay type: functional; parameters: scale not given: the % may be the effect or the level left; how it was run: as §4

Row | SMILES | IC50 at 24 h [2] | selectivity ratio [3] | IC50 [5] | further results
1 | Nc1nc2c(ncn2CC[C@H](O)CP(=O)(O)O)c(=O)[nH]1 | > 1000 µM | 164 | 6.1 µM | IC50 [1]: 5.6 µM; IC50 [4]: 4.5 µM
2 | C[C@H]1[C@H](OC(=O)CCC(=O)O)O[C@@H]2O[C@@]3(C)CC[C@H]4[C@H](C)CC[C@@H]1[C@@]24OO3 [ARTESUNATE] |  |  |  | ED50 [6]: 0.1 mg/kg
3 | Nc1nc(N)c2ncn(CC[C@H](O)CP(=O)(O)O)c2n1 | > 1000 µM |  | > 1000 µM | 
4 | Nc1ncnc2c1ncn2C[C@H](O)CP(=O)(O)O | > 1000 µM |  | > 1000 µM | 
5 | Nc1nc(O)c2ncn(CC/C=C\P(=O)(O)O)c2n1 | > 1000 µM |  | > 100 µM | 
6 | Nc1ncnc2c1ncn2C[C@@H](O)CP(=O)(O)O | > 1000 µM |  | > 1000 µM | 
7 | Nc1nc(N)c2ncn(C[C@H](O)CP(=O)(O)O)c2n1 | > 1000 µM | > 2 | 510 µM | 
8 | Nc1nc(N)c2ncn(CC[C@H](N)CP(=O)(O)O)c2n1 | > 1000 µM |  | > 100 µM | 
9 | O=c1[nH]cnc2c1ncn2CC[C@@H](O)CP(=O)(O)O | > 1000 µM |  | > 1000 µM | 
10 | Nc1nc(N)c2ncn(CC[C@@H](N)CP(=O)(O)O)c2n1 | > 1000 µM |  | > 100 µM | 
11 | Nc1nc(F)nc2c1ncn2CC[C@@H](O)CP(=O)(O)O | > 1000 µM | > 38 | 26.3 µM | 
12 | Nc1nc(N)c2ncn(CC[C@@H](O)CP(=O)(O)O)c2n1 | > 1000 µM | > 21 | 48 µM | 
13 | Nc1nc2c(ncn2C[C@@H](O)CP(=O)(O)O)c(=O)[nH]1 | > 1000 µM |  | > 1000 µM | 
14 | Nc1nc(O)c2ncn(CC[C@H](N)CP(=O)(O)O)c2n1 | > 1000 µM |  | > 100 µM | 
15 | O=c1[nH]c(=O)c2ncn(CC[C@@H](O)CP(=O)(O)O)c2[nH]1 | > 1000 µM |  | 590 µM | 
16 | Nc1ncc2ncn(CC[C@@H](O)CP(=O)(O)O)c2n1 | > 1000 µM | > 16 | 67 µM | 
17 | CCN(CC)CCCC(C)Nc1ccnc2cc(Cl)ccc12 (stereo not drawn) [CHLOROQUINE] | 25.3 µM |  |  | 
18 | Nc1nc2c(ncn2C[C@H](O)CP(=O)(O)O)c(=O)[nH]1 | > 1000 µM | > 1.7 | 595 µM | 
19 | O=c1[nH]c(=O)c2ncn(CC[C@H](O)CP(=O)(O)O)c2[nH]1 | > 1000 µM | > 1 | 910 µM | 
20 | Nc1nc(O)c2ncn(CCCCP(=O)(O)O)c2n1 | > 1000 µM | > 17 | 74 µM | 
21 | O=c1[nH]cnc2c1ncn2CC[C@H](O)CP(=O)(O)O | > 1000 µM |  | > 1000 µM | 
22 | Nc1ncnc2c1ncn2CC[C@H](O)CP(=O)(O)O | > 1000 µM |  | > 1000 µM | 
23 | Nc1nc(O)c2ncn(CC[C@@H](N)CP(=O)(O)O)c2n1 | > 1000 µM |  | > 100 µM | 
24 | Nc1nc2c(ncn2CC[C@@H](O)CP(=O)([O-])[O-])c(=O)[nH]1.[Na+].[Na+] | > 1000 µM | > 1350 | 0.074 µM | IC50 [1]: 0.045 µM; Activity [7]: 2.1%; Activity [8]: 6.9 - 16.7%; Activity [9]: 1.7%; Activity [10]: 2.1%; Activity [11]: inactive; Activity [12]: 1.7%; IC50 [4]: 0.03 µM; Activity [13]: inactive; Activity [14]: 2.1%; Activity [15]: 0.6%; Activity [16]: 1.3%; ED50 [6]: 0.56 mg/kg; Activity [17]: 0%; ED50 [18]: 30 mg/kg; Activity [19]: 95%
25 | Nc1nc(N)c2ncn(C[C@@H](O)CP(=O)(O)O)c2n1 | > 1000 µM | > 2.6 | 327 µM | 
26 | Nc1ncnc2c1ncn2CC[C@@H](O)CP(=O)(O)O | > 1000 µM |  | > 1000 µM | 
